System: Human immunodeficiency virus 1
Experiment: Antiviral activity against HIV1 harboring reverse transcriptase Y181C mutant infected in human MT4 cells
Format: functional, organism-based
Settings: Human immunodeficiency virus 1, MT4

Compound | EC50
Cc1cc(C)cc(Oc2c(CSCc3ccco3)c(C)[nH]c(=O)c2I)c1 | 0.005 µM

System: Human immunodeficiency virus 2
Experiment: Antiviral activity against HIV2 ROD infected in human MT4 cells assessed as protection against virus-induced cytopathic effect after 5 days by MTT assay
Format: functional, organism-based
Settings: Human immunodeficiency virus 2, ISOLATE ROD, MT4, 120 h
How it was run: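 MT-4 cells resuspended at 6 × 10⁵ cells/mL after centrifugation at 200 g for 5 min. HIV-2 (ROD) added at 100-300 CCID₅₀. Test compound given as serial five-fold dilutions, triplicate wells. Viability of infected cells measured spectrophotometrically by MTT after 5 days. EC₅₀ = concentration giving 50% protection against viral cytopathic effect.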

Compound | EC50
Cc1cc(C#N)cc(C)c1Oc1cc(Nc2ccc(C#N)cc2)[nH]c(=O)c1Cl | > 319 µM
Cc1cc(C)c(Oc2cc(Nc3ccc(C#N)cc3)[nH]c(=O)c2)c(C)c1 | > 32 µM
Cc1cc(C#N)cc(C)c1Oc1cc(Nc2ccc(C#N)cc2)[nH]c(=O)c1 | > 25 µM
Cc1cccc(C)c1Oc1cc(Nc2ccc(C#N)cc2)[nH]c(=O)c1 | > 36 µM
Cc1cc(C)cc(Oc2cc(Nc3ccc(C#N)cc3)[nH]c(=O)c2)c1 | > 46 µM
Cc1cc(C)c(Oc2cc(Nc3ccc(C#N)cc3)[nH]c(=O)c2I)c(C)c1 | > 34 µM

System: not listed separately
Experiment: Selectivity index, ratio of CC50 for human MT4 cells to EC50 for HIV2 ROD
Format: toxicity, cell-based
Settings: read-out: Ratio CC50/EC50
How it was run: (§1)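 Selectivity index is CC₅₀/EC₅₀. Both values come from the same MTT assay in MT-4 cells: mock-infected and virus-infected (100-300 CCID₅₀) wells were run in parallel and read at day 5.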

Compound | selectivity ratio
Cc1cc(C#N)cc(C)c1Oc1cc(Nc2ccc(C#N)cc2)[nH]c(=O)c1Cl | 1
Cc1cc(C)c(Oc2cc(Nc3ccc(C#N)cc3)[nH]c(=O)c2)c(C)c1 | < 1
Cc1cc(C#N)cc(C)c1Oc1cc(Nc2ccc(C#N)cc2)[nH]c(=O)c1 | < 1
Cc1cccc(C)c1Oc1cc(Nc2ccc(C#N)cc2)[nH]c(=O)c1 | < 1
Cc1cc(C)cc(Oc2cc(Nc3ccc(C#N)cc3)[nH]c(=O)c2)c1 | < 1
Cc1cc(C)c(Oc2cc(Nc3ccc(C#N)cc3)[nH]c(=O)c2I)c(C)c1 | < 1

Biological target: Human immunodeficiency virus type 1 reverse transcriptase (Human immunodeficiency virus 1, UniProt Q72547)
Experiment: Inhibition of HIV1 reverse transcriptase assessed as inhibition of biotinylated dUTP incorporation after 1 hr by ELISA
Settings: not given
How it was run: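 Recombinant HIV-1 RT kit (colorimetric ELISA). Poly(A)·oligo(dT)₁₅ template/primer with DIG-dUTP, biotin-dUTP and dTTP, ±inhibitor, 1 h at 37 °C. Product captured on streptavidin plate (1 h, 37 °C), then anti-DIG-POD (1 h, 37 °C), ABTS developed at 25 °C, A405 read. IC₅₀ = concentration inhibiting biotin-dUTP incorporation by 50%.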

Compound | IC50
Cc1cc(C)c(Oc2cc(Nc3ccc(C#N)cc3)[nH]c(=O)c2)c(C)c1 | 39 µM
Cc1cc(C#N)cc(C)c1Oc1cc(Nc2ccc(C#N)cc2)[nH]c(=O)c1 | 5.2 µM

System: not listed separately
Experiment: Selectivity index, ratio of CC50 for human MT4 cells to EC50 for HIV1 RES056
Format: toxicity, cell-based
Settings: read-out: Ratio CC50/EC50
How it was run: as §1

Compound | selectivity ratio
Cc1cc(C#N)cc(C)c1Oc1cc(Nc2ccc(C#N)cc2)[nH]c(=O)c1Cl | 1
Cc1cc(C)c(Oc2cc(Nc3ccc(C#N)cc3)[nH]c(=O)c2)c(C)c1 | < 1
Cc1cc(C#N)cc(C)c1Oc1cc(Nc2ccc(C#N)cc2)[nH]c(=O)c1 | < 1
Cc1cccc(C)c1Oc1cc(Nc2ccc(C#N)cc2)[nH]c(=O)c1 | < 1
Cc1cc(C)c(Oc2cc(Nc3ccc(C#N)cc3)[nH]c(=O)c2I)c(C)c1 | < 1

System: not listed separately
Experiment: Cytotoxicity against human MT4 cells after 5 days by MTT assay
Format: cell-based
Settings: not given
How it was run: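 Exponentially growing MT-4 cells resuspended at 6 × 10⁵ cells/mL and exposed to serial five-fold compound dilutions in triplicate, mock-infected alongside infected wells. Viability read by MTT assay at day 5. CC₅₀ = concentration reducing mock-infected cell viability by 50%.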

Compound | CC50 at 120 h
Cc1cc(C#N)cc(C)c1Oc1cc(Nc2ccc(C#N)cc2)[nH]c(=O)c1Cl | > 319 µM
Cc1cc(C)c(Oc2cc(Nc3ccc(C#N)cc3)[nH]c(=O)c2)c(C)c1 | 32 µM
Cc1cc(C#N)cc(C)c1Oc1cc(Nc2ccc(C#N)cc2)[nH]c(=O)c1 | 25 µM
Cc1cccc(C)c1Oc1cc(Nc2ccc(C#N)cc2)[nH]c(=O)c1 | 36 µM
Cc1cc(C)cc(Oc2cc(Nc3ccc(C#N)cc3)[nH]c(=O)c2)c1 | 46 µM
Cc1cc(C)c(Oc2cc(Nc3ccc(C#N)cc3)[nH]c(=O)c2I)c(C)c1 | 34 µM

System: Human immunodeficiency virus 1
Experiment: Antiviral activity against HIV1 harboring reverse transcriptase K101N mutant infected in human MT4 cells
Format: functional, organism-based
Settings: Human immunodeficiency virus 1, MT4

Compound | EC50
Cc1cc(C)cc(Oc2c(CSCc3ccco3)c(C)[nH]c(=O)c2I)c1 | 0.001 µM

System: Human immunodeficiency virus 1
Experiment: Antiviral activity against HIV1 harboring reverse transcriptase K101N/Y181C double mutant infected in human MT4 cells
Format: functional, organism-based
Settings: Human immunodeficiency virus 1, MT4

Compound | EC50
Cc1cc(C)cc(Oc2c(CSCc3ccco3)c(C)[nH]c(=O)c2I)c1 | 0.004 µM

System: Human immunodeficiency virus 1
Experiment: Antiviral activity against HIV1 harboring wild type reverse transcriptase infected in human MT4 cells
Format: functional, organism-based
Settings: Human immunodeficiency virus 1, MT4

Compound | EC50
Cc1cc(C)cc(Oc2c(CSCc3ccco3)c(C)[nH]c(=O)c2I)c1 | 0.002 µM

System: Human immunodeficiency virus 1
Experiment: Antiviral activity against HIV1 3B harboring wild type reverse transcriptase infected in human MT4 cells assessed as protection against virus-induced cytopathic effect after 5 days by MTT assay
Format: functional, organism-based
Settings: Human immunodeficiency virus 1, 3B, MT4, 120 h
How it was run: (§2)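 MT-4 cells, growing exponentially, were spun and resuspended at 6 × 10⁵ cells/mL. They were infected at the start together with compound, given as serial five-fold dilutions in triplicate wells, with mock-infected wells run in parallel. Viability was read by MTT after 5 days. EC₅₀ is the concentration giving 50% protection against viral cytopathic effect.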

Compound | EC50
Cc1cc(C#N)cc(C)c1Oc1cc(Nc2ccc(C#N)cc2)[nH]c(=O)c1Cl | 7.2 µM
Cc1cc(C)c(Oc2cc(Nc3ccc(C#N)cc3)[nH]c(=O)c2)c(C)c1 | 0.37 µM
Cc1cc(C#N)cc(C)c1Oc1cc(Nc2ccc(C#N)cc2)[nH]c(=O)c1 | 0.15 µM
Cc1cccc(C)c1Oc1cc(Nc2ccc(C#N)cc2)[nH]c(=O)c1 | 1.4 µM
Cc1cc(C)cc(Oc2cc(Nc3ccc(C#N)cc3)[nH]c(=O)c2)c1 | > 46 µM
Cc1cc(C)c(Oc2cc(Nc3ccc(C#N)cc3)[nH]c(=O)c2I)c(C)c1 | 5.6 µM

System: Human immunodeficiency virus 1
Experiment: Antiviral activity against HIV1 RES056 harboring reverse transcriptase K103N/Y181C double mutant infected in human MT4 cells assessed as protection against virus-induced cytopathic effect after 5 days by MTT assay
Format: functional, organism-based
Settings: Human immunodeficiency virus 1, RES056, MT4, 120 h
How it was run: as §2

Compound | EC50
Cc1cc(C#N)cc(C)c1Oc1cc(Nc2ccc(C#N)cc2)[nH]c(=O)c1Cl | > 319 µM
Cc1cc(C)c(Oc2cc(Nc3ccc(C#N)cc3)[nH]c(=O)c2)c(C)c1 | > 32 µM
Cc1cc(C#N)cc(C)c1Oc1cc(Nc2ccc(C#N)cc2)[nH]c(=O)c1 | > 25 µM
Cc1cccc(C)c1Oc1cc(Nc2ccc(C#N)cc2)[nH]c(=O)c1 | > 36 µM
Cc1cc(C)c(Oc2cc(Nc3ccc(C#N)cc3)[nH]c(=O)c2I)c(C)c1 | > 34 µM

System: not listed separately
Experiment: Selectivity index, ratio of CC50 for human MT4 cells to EC50 for HIV1 3B
Format: toxicity, cell-based
Settings: read-out: Ratio CC50/EC50
How it was run: as §1

Compound | selectivity ratio
Cc1cc(C#N)cc(C)c1Oc1cc(Nc2ccc(C#N)cc2)[nH]c(=O)c1Cl | > 44
Cc1cc(C)c(Oc2cc(Nc3ccc(C#N)cc3)[nH]c(=O)c2)c(C)c1 | 87
Cc1cc(C#N)cc(C)c1Oc1cc(Nc2ccc(C#N)cc2)[nH]c(=O)c1 | 166
Cc1cccc(C)c1Oc1cc(Nc2ccc(C#N)cc2)[nH]c(=O)c1 | 26
Cc1cc(C)cc(Oc2cc(Nc3ccc(C#N)cc3)[nH]c(=O)c2)c1 | < 1
Cc1cc(C)c(Oc2cc(Nc3ccc(C#N)cc3)[nH]c(=O)c2I)c(C)c1 | 6

From ChEMBL document CHEMBL3120159, “Discovery of 2-pyridone derivatives as potent HIV-1 NNRTIs using molecular hybridization based on crystallographic overlays” (Bioorg Med Chem, 2014)
